A word on the EC50: it is the midpoint of the concentration-response curve.

The values below come from ChEMBL document CHEMBL1240406, “Identification of novel human immunodeficiency virus type 1-inhibitory peptides based on the antimicrobial peptide database” (Antimicrob Agents Chemother, 2010).

Data set [1] deals with Escherichia coli. Put plainly: Antibacterial activity against Escherichia coli K-12. The class given is functional, organism-based.
Data set [2] is described as follows: Cytotoxicity against human CEM-SS cells infected with HIV1 3B after 6 days by XTT assay. The class given is cell-based. The following applies: read-out: TC50. (Tetrazolium dyes change colour on reduction, which living cells bring about.)
In data set [3] the test system is Human immunodeficiency virus 1. Kind of data set: Antiviral activity against HIV1 3B infected in human CEM-SS cells assessed as inhibition of viral replication after 6 days by XTT assay. It is filed as functional, organism-based. The procedure, abridged: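 Peptides were added in triplicate at six serial concentrations, 0.32–100 μg/ml. Cultures were held at 37°C, 5% CO2 for 6 days, then stained with XTT. EC50 (virus inhibition) and TC50 (cell viability) were derived from the XTT read-out, and TI was taken from these.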

A short description of data set [4]: Therapeutic index, ratio of TC50 for human CEM-SS cells infected with HIV1 3B to EC50 for HIV1 3B infected in human CEM-SS cells. It is filed as cell-based. To be noted: read-out: TI. The procedure, abridged: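 CEM-SS cells (2.5 × 10^3/well) in RPMI 1640 with 10% heat-inactivated FBS were infected with HIV-1 IIIB (MOI 0.0005–0.001). Peptides were added in triplicate at six serial concentrations, 0.32–100 μg/ml. Cultures were held at 37°C, 5% CO2 for 6 days, then stained with XTT. EC50 (virus inhibition) and TC50 (cell viability) were derived from the XTT read-out, and TI was taken from these.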

Setting [5] is: Human immunodeficiency virus 1, 3B, CEM-SS, 144 h.

Calls of active or inactive are those of the source. The calls are words filed in the database; no cut-off is given here.

On to `CC[C@H](C)[C@H](NC(=O)[C@H](CCCCN)NC(=O)[C@H](CCC(=O)O)NC(=O)[C@H](CCCCN)NC(=O)[C@H](CO)NC(=O)[C@H](CCCCN)NC(=O)[C@H](CCCNC(=N)N)NC(=O)[C@H](Cc1ccccc1)NC(=O)[C@H](Cc1ccccc1)NC(=O)[C@H](CC(=O)O)NC(=O)CNC(=O)[C@H](CC(C)C)NC(=O)[C@@H](N)CC(C)C)C(=O)NCC(=O)N[C@@H](CCCCN)C(=O)N[C@@H](CCC(=O)O)C(=O)N[C@@H](Cc1ccccc1)C(=O)N[C@@H](CCCCN)C(=O)N[C@@H](CCCNC(=N)N)C(=O)N[C@H](C(=O)N[C@H](C(=O)N[C@@H](CCC(N)=O)C(=O)N[C@@H](CCCNC(=N)N)C(=O)N[C@H](C(=O)N[C@@H](CCCCN)C(=O)N[C@@H](CC(=O)O)C(=O)N[C@@H](Cc1ccccc1)C(=O)N[C@@H](CC(C)C)C(=O)N[C@@H](CCCNC(=N)N)C(=O)N[C@@H](CC(N)=O)C(=O)N[C@@H](CC(C)C)C(=O)N[C@H](C(=O)N1CCC[C@H]1C(=O)N[C@@H](CCCNC(=N)N)C(=O)N[C@H](C(=O)N[C@@H](CCC(=O)O)C(=O)N[C@@H](CO)C(=O)O)[C@@H](C)O)C(C)C)[C@@H](C)CC)C(C)C)[C@@H](C)CC`, for which, in data set [1], the outcome was inactive.

For H-GLKKLLGKLLKKLGKLLLK-OH, the CC50 at 144 h in data set [2] worked out at 25.1 µM. Further, in data set [1], the outcome was Active. The EC50 in data set [3] (setting [5]) was > 47.5 µM. In data set [4], the selectivity ratio was < 0.5.

In the case of H-GWFDVVKHIAKRF-NH2, the CC50 at 144 h in data set [2] worked out at 10.6 µM. Further, in data set [3] (setting [5]), the EC50 came to 2.99 µM. Further, the selectivity ratio in data set [4] worked out at 3.55.

As to H-GWLKKIESIIDAF-OH, the CC50 at 144 h in data set [2] was > 65.8 µM. Moreover, the EC50 in data set [3] (setting [5]) was 29.5 µM. In data set [4], the selectivity ratio was > 2.2.

On to H-IKWKKLLRAAKRIL-NH2, for which the CC50 at 144 h in data set [2] was 1.3 µM. In data set [3] (setting [5]), the EC50 was > 57.6 µM. In addition, the selectivity ratio in data set [4] is < 0.02.

With H-ILGPVLGLVSRTLRRVLGIL-OH, the CC50 at 144 h in data set [2] amounted to 8.7 µM. Besides, in data set [3] (setting [5]), the 50% effective concentration (EC50) turned out to be 2.2 µM. Moreover, the selectivity ratio in data set [4] stood at 3.9.

Turning to “H-IWLTALKFLGKHAAKHLAKQQLSKL-OH [Lycotoxin I]”, in data set [2], the CC50 at 144 h was found to be 2.4 µM. Also, in data set [3] (setting [5]), the EC50 was > 35.2 µM. In addition, the selectivity ratio in data set [4] was < 0.07.

Regarding “H-LLKELWTKIKGAGKAVLGKIKGLL-OH [Ponericin L2]”, in data set [2], the CC50 at 144 h came out at 24.7 µM. In data set [3] (cem-ss), the EC50 came to 1.4 µM. Also, the selectivity ratio in data set [4] worked out at 17.6.

Turning to H-SLSRFLRFLKIVYRRAF-NH2, the CC50 at 144 h in data set [2] amounted to 8.6 µM. Also, the EC50 in data set [3] (setting [5]) was determined as 0.83 µM. Moreover, the selectivity ratio in data set [4] worked out at 10.4.

Consider H-SWKSMAKKLKEYMEKLKQRA-OH [Latarcin 3a], for which the CC50 at 144 h in data set [2] is > 40.3 µM. For the same molecule, the EC50 in data set [3] (setting [5]) was found to be 32.7 µM. Also, in data set [4], the selectivity ratio is > 1.23.

For “H-VFQFLGRIIHHVGNFVHGFSHVF-OH [Clavanin B]”, the CC50 at 144 h in data set [2] was found to be 37.1 µM. In addition, the EC50 in data set [3] (setting [5]) came to 7.1 µM. Moreover, the selectivity ratio in data set [4] was > 5.18.
